CHRM1 agonist = human M1 muscarinic receptor agonism. hit rate 0.33% among 360,000. activation, % at 3 µM. CHO-K1 hM1, Fluo-8 calcium fluorescence, agonist mode; 0% DMSO, 100% acetylcholine EC100;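 active = activation above the run's mean compound activation plus 3 SD, cut at about 16% in these data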;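 note: peak over basal fluorescence ratio within a 140 s kinetic read after compound addition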
Target sequence (P11229 whole entry, looked up): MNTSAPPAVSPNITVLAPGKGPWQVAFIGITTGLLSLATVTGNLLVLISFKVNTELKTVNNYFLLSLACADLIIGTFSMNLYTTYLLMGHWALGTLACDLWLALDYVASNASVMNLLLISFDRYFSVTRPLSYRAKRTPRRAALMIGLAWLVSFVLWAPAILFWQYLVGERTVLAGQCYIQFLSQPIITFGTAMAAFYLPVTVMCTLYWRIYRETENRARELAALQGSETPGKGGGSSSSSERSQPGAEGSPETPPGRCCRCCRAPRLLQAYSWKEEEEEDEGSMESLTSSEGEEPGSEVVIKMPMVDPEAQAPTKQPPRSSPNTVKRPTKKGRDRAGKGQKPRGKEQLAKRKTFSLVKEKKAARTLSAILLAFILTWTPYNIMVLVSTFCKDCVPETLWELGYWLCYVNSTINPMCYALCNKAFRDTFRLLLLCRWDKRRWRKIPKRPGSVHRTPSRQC
TAAR1 antagonist = human TAAR1 antagonism | AID 624466 | Q96RJ0 | inhibition, % at 3 µM | hit rate 1.5% among 360,000 | CHO RD-HGA16 TAAR1, Fluo-8 calcium fluorescence, antagonist;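 active = inhibition above a per-plate cutoff, the mean inhibition of test compounds on that plate plus 3 SD, cut at about 49% in these data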;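 note: 0% = DMSO plus EC80 beta-PEA response and 100% = DMSO alone without agonist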
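Material: RD-HGA16 CHO cells with stable hTAAR1 and Gα16; Dosing: single nominal final test compound concentration of 3 µM; Schedule: seeding 17-24 h prior, 75-min 37 °C, 30-min RT dye loading; Detection: kinetic Fluo-8 calcium fluorescence measurement; Measure: % inhibition from peak post-agonist over basal fluorescence ratio; Benchmarks: vehicle and agonist controls.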
M1 antag = human CHRM1 antagonism | inhibition, % at 3 µM | hit rate 1.3% among 360,000 | CHO-K1 hM1, Fluo-8 calcium fluorescence, ACh EC80 antagonist;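 active = percent inhibition above its own plate's cutoff, namely the mean of that plate's compound wells plus 3 SD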;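 note: peak over basal fluorescence ratio during 140 s after agonist addition; 0% = ACh EC80 plus DMSO and 100% = DMSO alone without agonist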
TAAR1 ag = agonists of human TAAR1; CHO RD-HGA16 TAAR1, Fluo-8 calcium fluorescence; vehicle wells 0%, saturating PEA agonist 100%; activation, % at 3 µM; hit rate 0.99% among 360,000; AID 624467;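 active = activation above the mean activation of all test compounds in the run plus 3 SD, cut at about 38% in these data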
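System: CHO RD-HGA16 cells carrying human TAAR1 plus Gα16; Incubation: 17-24 h seeding, 75 min 37 °C dye, 30 min RT; Measured by: Fluo-8 fluorescence, 5 s baseline then 140 s kinetic read; Control set: DMSO and PEA EC100; Replication: single well for each compound.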
M1 PAM = human CHRM1 positive allosteric modulation; P11229; CHO-K1 hM1, Fluo-8 calcium fluorescence, ACh EC20; 0% = ACh EC20, 100% = maximal ACh; activation, % at 3 µM; hit rate 0.088% among 360,000; AID 588819; in the data active = activation above about 19%, passing the limit was not always enough
The depositor's hits bear a star; x = no result given. A selection: hits, their analogues and other compounds. The true share with any hit is near 3.4%.

SMILES	CHRM1 agonist	TAAR1 antagonist	M1 antag	TAAR1 ag	M1 PAM
COc1ccc([N+](=O)[O-])cc1CN1CCN(c2ncc(Cc3ccccc3)cn2)CC1	x	23.6	x	-0.1	x
CCOC(=O)C(c1nc2ccccc2[nH]1)n1c(-c2ccccn2)nc2ccccc21 (stereo unspecified)	-1.1	0.4	-41.8	0.6	7.6
Cc1ccc(C2C(C#N)=C(N)SC(N)=C2C#N)c(C)c1	19.6*	x	11.6	x	-2.6
O=C(c1cc(COc2cccc3cccnc23)on1)N1CCC[C@H]1CO	-0.3	-11.9	-14.4	2.0	11.3
COc1ccc(-c2csc(N=C(N)N)n2)cc1	3.6	-21.2	-3.5	3.3	13.5
Nc1nc2ncccc2cc1C(=O)NC1CCCCC1	x	-0.2	x	0.3	x
O=C(CNC(=O)c1ccccc1F)NCCc1ccccc1F	-2.5	8.6	27.9*	12.9	-10.0
Cc1ccccc1CCNC(=O)CCn1ccc2cc(S(=O)(=O)N3CCCC3)ccc21	-2.5	-3.5	4.2	43.9*	-3.8
CCOCCCNS(=O)(=O)c1cc2[nH]c3c(c2cc1C)C(=O)CC(C)(C)C3	-6.0	-2.6	-2.8	3.3	3.6
COc1ccc(C(=O)c2sc(Nc3cccc(OC)c3)c(C(=O)Nc3cccc(C)c3C)c2N)cc1	7.4	31.9	5.3	37.5*	13.1
CC(=O)Nc1ccc(NC(=O)Nc2cccc(Cl)c2)cc1	-0.5	13.6	-12.1	40.0*	10.2
O=C(Nc1ccc(Cl)c(Cl)c1)N[C@@H]1CC[C@@H](CCn2cc(C3CCCCC3)nn2)O[C@@H]1CO	x	-24.6	x	1.5	x
COc1ccccc1N(CC(=O)NCCSCc1cccc(C)c1)S(=O)(=O)c1ccccc1	-3.0	80.0*	19.2	3.2	-6.5
CCCC(=O)N(Cc1cc(=O)[nH]c2ccccc12)c1ccccc1	-9.2	-19.2	3.1	5.0	-1.3
CC(C)CCNC(=O)[C@@H](Cc1ccccc1)NC(=O)[C@H]1O[C@@H](n2ccc(=O)[nH]c2=O)[C@H](O)[C@@H]1O	x	-11.2	x	1.3	x
CC1(C(=O)Nc2ccc3ccccc3c2)CCC(=O)N1CCCn1ccnc1 (stereo unspecified)	-8.1	-6.7	-2.7	-0.2	8.5
CC(=O)N1CCN(c2ccc(N3CCN(C(C)=O)[C@H](C)C3)c(C)c2)[C@@H](C)C1	x	-15.2	x	0.1	x
COc1ccc2c(C#CCCO)c(-c3ccc(S(C)(=O)=O)cc3)sc2c1	0.9	62.3*	4.1	20.5	10.4
COc1cc(C=NNc2nc3c([nH]2)c(=O)n(C)c(=O)n3C)ccc1O	-2.4	17.5	-0.5	0.9	-2.0
CC(C)Oc1ccc(C(=O)Nc2cccc(S(=O)(=O)N3CCCC3)c2)cc1	-4.2	-4.3	47.5*	0.9	-31.5
Cc1c(C)n(Cc2ccccc2)c2ncnc(Cl)c12	-1.3	-0.2	35.1*	6.3	-19.3
O=C1CCCCN1CC(=O)N1CCCC(Nc2ccc(F)cc2)C1 (stereo unspecified)	-1.4	-8.9	-10.3	1.4	2.6
CCOc1ccc(NCc2cccn2-c2nnc(N3CCC(C(=O)NCCCN4CC(C)CC(C)C4)CC3)s2)cc1 (stereo unspecified)	-6.2	10.1	97.9*	2.2	-22.9
O=C(Nc1ccc([N+](=O)[O-])cc1)c1cc2ccccc2nc1Cl	0.1	51.4*	5.6	9.2	-9.0
CCOC(=O)C1CCCN(C(=O)Nc2c(-c3ccccc3)noc2C)C1 (stereo unspecified)	30.7*	1.5	1.7	5.9	-6.1
SMILES	CHRM1 agonist	TAAR1 antagonist	M1 antag	TAAR1 ag	M1 PAM
Cc1noc(C)c1CCC(=O)NC1CCCN(Cc2ccc(Cl)cc2)C1 (stereo unspecified)	-7.6	-13.1	36.3*	1.0	-15.9
CCOC(=O)C1CCCN(C(=O)c2ccc(-c3ccc([N+](=O)[O-])cc3)o2)C1 (stereo unspecified)	38.8*	36.8	18.6	49.1*	-11.9
Cc1c(C)n(CCc2ccccc2)c2ncnc(NCCO)c12	-4.6	-9.8	4.2	1.1	-3.9
C#CC[N+](C)(C)CC#Cc1ccccc1	-13.7	3.9	11.1	6.2	-6.3
COC(=O)Cc1c([C@H](C)[C@@H](OC)c2ccccc2Br)nnn1Cc1ccccc1	x	13.8	x	14.4	x
CC(=O)C1=C(C)N(Cc2ccc(Br)cc2)C(=S)NC1c1cccc(Cl)c1 (stereo unspecified)	x	26.9	x	1.0	x
O=C(O)c1cccc(NC(=O)c2ccc3c(c2)C(=O)N(c2ccccc2)C3=O)c1	-3.7	-12.4	-13.2	2.0	7.5
Cc1c(C2Nc3ccccc3C2C)[nH]c2ccccc12 (stereo unspecified)	x	-13.9	x	1.9	x
Cc1ccccc1OCC(=O)NCC(c1ccco1)N1CCCCC1 (stereo unspecified)	-6.5	-23.5	27.8*	-2.6	-13.5
COc1ccnc(Oc2cccc(C(F)(F)F)c2)c1C(=O)N/C=N/OCc1ccccc1F	-5.3	53.7*	8.9	18.8	-7.1
